Reference: ChEMBL document CHEMBL1124459, “Activity of aromatic substituted phenylpiperazines lacking affinity for dopamine binding sites in a preclinical test of antipsychotic efficacy” (J Med Chem, 1989)

Tests used:
[1] = target: T1, Serotonin 1 (5-HT1) receptor (Rattus norvegicus, UniProt P28564+P30940+P19327+P28565); assay: Inhibition of [3H]5-HT radioligand binding against 5-hydroxytryptamine 1 receptor; format: protein assay
[2] = target: T2, 5-hydroxytryptamine receptor 1A (Rattus norvegicus, UniProt P19327)
T2 sequence (P19327 whole entry): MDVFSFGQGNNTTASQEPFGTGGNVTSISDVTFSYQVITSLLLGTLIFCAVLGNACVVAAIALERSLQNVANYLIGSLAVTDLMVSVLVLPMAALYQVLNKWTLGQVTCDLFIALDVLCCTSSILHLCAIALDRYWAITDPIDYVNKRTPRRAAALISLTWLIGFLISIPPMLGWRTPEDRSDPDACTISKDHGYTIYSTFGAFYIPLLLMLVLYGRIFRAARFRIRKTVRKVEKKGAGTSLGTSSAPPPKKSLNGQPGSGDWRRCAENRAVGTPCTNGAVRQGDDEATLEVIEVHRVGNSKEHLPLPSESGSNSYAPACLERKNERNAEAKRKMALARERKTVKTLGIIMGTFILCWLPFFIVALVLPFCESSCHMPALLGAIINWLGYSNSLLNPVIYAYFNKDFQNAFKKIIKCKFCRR

[3] = target: T3, Serotonin 2 (5-HT2) receptor (Rattus norvegicus, UniProt P30994+P08909+P14842); assay: Binding affinity at rat 5-hydroxytryptamine 2 receptor by [3H]ketanserin displacement.; format: protein assay
[4] = target: T4, Adrenergic receptor alpha-1 (Rattus norvegicus, UniProt P15823+P23944+P43140); assay: Binding affinity against rat Alpha-1 adrenergic receptor.; format: protein assay
T4 sequence (P15823 whole entry): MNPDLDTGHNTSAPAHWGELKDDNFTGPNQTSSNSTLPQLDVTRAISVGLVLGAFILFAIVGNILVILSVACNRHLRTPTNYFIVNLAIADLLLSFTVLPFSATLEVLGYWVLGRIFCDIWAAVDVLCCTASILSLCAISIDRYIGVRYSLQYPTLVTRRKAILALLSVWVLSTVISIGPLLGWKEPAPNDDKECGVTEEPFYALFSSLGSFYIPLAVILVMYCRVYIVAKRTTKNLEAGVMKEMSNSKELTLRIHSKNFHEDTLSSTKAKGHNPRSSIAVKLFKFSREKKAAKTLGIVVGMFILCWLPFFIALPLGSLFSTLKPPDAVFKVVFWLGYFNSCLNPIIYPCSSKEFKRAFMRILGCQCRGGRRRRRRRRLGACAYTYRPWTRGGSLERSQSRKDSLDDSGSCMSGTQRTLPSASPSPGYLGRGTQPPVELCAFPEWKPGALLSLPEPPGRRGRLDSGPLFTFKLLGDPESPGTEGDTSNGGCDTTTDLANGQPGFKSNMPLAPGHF
T4 sequence (P23944 whole entry): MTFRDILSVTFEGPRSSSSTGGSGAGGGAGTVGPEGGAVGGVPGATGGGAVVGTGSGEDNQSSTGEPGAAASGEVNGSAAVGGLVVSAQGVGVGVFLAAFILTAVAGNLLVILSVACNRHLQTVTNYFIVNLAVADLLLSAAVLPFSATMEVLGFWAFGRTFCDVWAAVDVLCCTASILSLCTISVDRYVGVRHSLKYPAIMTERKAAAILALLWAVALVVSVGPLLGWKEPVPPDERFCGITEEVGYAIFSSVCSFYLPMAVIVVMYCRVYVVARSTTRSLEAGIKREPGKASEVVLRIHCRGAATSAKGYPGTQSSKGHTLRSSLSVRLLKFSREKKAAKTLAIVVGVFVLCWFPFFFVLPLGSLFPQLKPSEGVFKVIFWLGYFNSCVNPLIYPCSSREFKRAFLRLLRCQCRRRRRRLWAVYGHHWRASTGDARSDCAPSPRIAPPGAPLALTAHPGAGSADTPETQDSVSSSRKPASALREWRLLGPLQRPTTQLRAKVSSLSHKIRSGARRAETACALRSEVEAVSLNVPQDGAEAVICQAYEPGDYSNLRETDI
T4 sequence (P43140 whole entry): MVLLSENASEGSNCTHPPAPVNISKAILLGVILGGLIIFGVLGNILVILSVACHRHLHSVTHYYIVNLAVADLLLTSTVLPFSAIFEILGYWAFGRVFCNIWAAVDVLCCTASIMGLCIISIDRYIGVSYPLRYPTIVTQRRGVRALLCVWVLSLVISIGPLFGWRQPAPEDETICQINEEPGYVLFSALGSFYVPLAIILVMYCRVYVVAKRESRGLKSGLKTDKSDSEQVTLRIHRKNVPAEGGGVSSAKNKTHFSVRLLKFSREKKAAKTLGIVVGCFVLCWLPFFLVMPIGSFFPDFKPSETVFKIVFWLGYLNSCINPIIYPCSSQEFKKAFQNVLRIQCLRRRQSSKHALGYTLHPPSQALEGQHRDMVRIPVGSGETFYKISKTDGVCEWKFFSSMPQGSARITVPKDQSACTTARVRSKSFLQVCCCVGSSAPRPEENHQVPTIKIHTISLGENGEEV

D(1A) dopamine receptor [5] = target: T5, D(1A) dopamine receptor (Rattus norvegicus, UniProt P18901); assay: Binding affinity at rat Dopamine receptor D1 by [3H]SCH-23390 displacement.
T5 sequence (P18901 whole entry): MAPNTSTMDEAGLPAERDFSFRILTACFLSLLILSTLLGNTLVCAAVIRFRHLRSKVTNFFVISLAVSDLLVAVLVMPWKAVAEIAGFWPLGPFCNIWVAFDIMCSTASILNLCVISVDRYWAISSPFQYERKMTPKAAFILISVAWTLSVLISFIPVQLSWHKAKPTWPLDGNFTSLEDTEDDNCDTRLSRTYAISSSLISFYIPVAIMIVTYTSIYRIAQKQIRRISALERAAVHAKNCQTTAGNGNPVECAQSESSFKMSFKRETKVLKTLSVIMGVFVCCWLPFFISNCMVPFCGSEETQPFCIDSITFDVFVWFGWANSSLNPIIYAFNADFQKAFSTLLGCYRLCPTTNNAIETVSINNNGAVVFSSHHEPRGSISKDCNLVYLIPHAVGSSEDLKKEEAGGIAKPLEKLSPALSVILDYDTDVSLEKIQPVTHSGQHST
In short: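 Rat striatal tissue suspended in 20 mM NaHepes without sucrose, at 250 volumes of the tissue weight. Labelled with [3H]SCH-23390 added as a 3 nM solution. Nonspecific binding set with unlabelled SCH-23390 added as a 30 μM solution. Incubated 20 min. Run in duplicate, with one to five concentration–response curves per compound.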

D(2) dopamine receptor [6] = target: T6, D(2) dopamine receptor (Rattus norvegicus, UniProt P61169); assay: Binding affinity against rat Dopamine receptor D2.
T6 sequence (P61169 whole entry): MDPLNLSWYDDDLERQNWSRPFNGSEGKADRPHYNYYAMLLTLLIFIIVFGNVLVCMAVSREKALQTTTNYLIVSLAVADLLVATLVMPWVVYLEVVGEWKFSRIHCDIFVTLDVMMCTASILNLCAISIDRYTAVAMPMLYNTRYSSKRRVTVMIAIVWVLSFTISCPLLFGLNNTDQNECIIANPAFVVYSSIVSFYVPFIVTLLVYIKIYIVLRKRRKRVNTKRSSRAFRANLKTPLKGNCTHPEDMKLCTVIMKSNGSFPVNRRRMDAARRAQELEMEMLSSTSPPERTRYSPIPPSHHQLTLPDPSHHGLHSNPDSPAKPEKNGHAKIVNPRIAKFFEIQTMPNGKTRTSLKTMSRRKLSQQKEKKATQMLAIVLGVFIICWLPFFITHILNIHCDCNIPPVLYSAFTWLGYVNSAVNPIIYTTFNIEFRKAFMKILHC

Rattus norvegicus [7] = assay: (§1) Effective dose in blocking conditioned avoidance responding (CAR) in the rat when administered intraperitoneally; format: functional; conditions: ip
In short: (§2)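 Rats trained on a discrete-trial single-lever conditioned avoidance task, dosed ip and tested at the time of peak effect. Each dose was given to 6–12 rats. CAR reduction and loss of escape responding were recorded.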

Rattus norvegicus [8] = organism: Rattus norvegicus; assay: (§3) The percent loss of escape responding was determined for the estimated effective dose 50 values for CAR block; format: functional
[9] = target: 5-hydroxytryptamine receptor 1B (Rattus norvegicus, UniProt P28564); assay: Binding affinity at rat 5-hydroxytryptamine 1B receptor by [3H]5-HT displacement.
5-hydroxytryptamine receptor 1B, sequence (P28564 whole entry): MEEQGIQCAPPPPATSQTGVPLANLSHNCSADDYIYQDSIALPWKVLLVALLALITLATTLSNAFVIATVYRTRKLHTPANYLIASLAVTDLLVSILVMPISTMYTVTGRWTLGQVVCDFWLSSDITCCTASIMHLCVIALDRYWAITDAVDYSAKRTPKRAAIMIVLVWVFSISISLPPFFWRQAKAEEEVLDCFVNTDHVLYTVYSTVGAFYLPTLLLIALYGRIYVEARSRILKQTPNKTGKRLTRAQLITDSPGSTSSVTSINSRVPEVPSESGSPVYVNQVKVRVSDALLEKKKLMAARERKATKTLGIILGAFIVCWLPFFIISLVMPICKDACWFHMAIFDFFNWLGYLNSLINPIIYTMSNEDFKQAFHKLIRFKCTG

[10] = target: T1, Serotonin 1 (5-HT1) receptor; assay: Binding affinity determined in radioreceptor binding assay by using [3H]5-HT radioligand against 5-hydroxytryptamine 1 receptor; format: protein assay
D(1A) dopamine receptor [11] = target: T5, D(1A) dopamine receptor; assay: Activity in radioreceptor binding assay by using […] against Dopamine receptor D1
Rattus norvegicus [12] = organism: Rattus norvegicus; assay: as §3; format: functional; in short: as §2; remark: listed apart in the source
[13] = target: T3, Serotonin 2 (5-HT2) receptor; assay: Binding affinity determined in radioreceptor binding assay by using [3H]ketanserin radioligand against 5-hydroxytryptamine 2 receptor; format: protein assay
D(2) dopamine receptor [14] = target: T6, D(2) dopamine receptor; assay: Binding affinity determined in radioreceptor binding assay against dopamine receptor D2
Rattus norvegicus [15] = assay: as §1; conditions: ip
D(1A) dopamine receptor [16] = target: T5, D(1A) dopamine receptor

Compound | Ki [1] [nM] | Ki [2] [nM] | Ki [3] [nM] | Ki [4] [nM] | Ki (D(1A) dopamine receptor [5]) [nM] | Ki (D(2) dopamine receptor [6]) [nM] | ED50 (Rattus norvegicus [7]) [mg/kg] | Loss (Rattus norvegicus [8]) [%] | Ki [9] [nM] | also measured
O=[N+]([O-])c1cccc(N2CCNCC2)c1 | 250 | ~322 | 419 | > 1000 | > 1000 | > 1000 | 5.6 | 4.3 | 33.6 | –
Fc1cccc(N2CCNCC2)c1 | 86.5 | 114 | > 1000 | 670 | > 1000 | > 1000 | 3.2 | – | 30.8 | –
CCOc1ccccc1N1CCNCC1 | 42.6 | 9.1 | 774 | 70 | > 1000 | 144 | 3.4 | ~1 | 13.8 | –
N#Cc1ccccc1N1CCNCC1 | 26.1 | 25.5 | > 1000 | 214 | > 1000 | > 1000 | 5.7 | 4.3 | 21.8 | –
CC(C)c1ccccc1N1CCNCC1 | – | 12.5 | 190 | 168 | – | 111 | 5.9 | – | 3.98 | Ki [10]: 23.4 nM; Ki (D(1A) dopamine receptor [11]): > 1000 nM; Loss (Rattus norvegicus [12]): 0.1%
Fc1ccccc1N1CCNCC1 | 57.9 | 43 | > 1000 | 373 | > 1000 | > 1000 | 5.1 | 1.6 | 28.9 | –
CCCCOc1ccccc1N1CCNCC1 | 19.3 | 11.1 | 277 | 139 | > 1000 | 244 | 11.2 | 0.2 | 4 | –
CCc1ccccc1N1CCNCC1 | – | 22.7 | 124 | 96 | > 1000 | 449 | 6.8 | – | 8.2 | Ki [10]: 17.1 nM; Loss (Rattus norvegicus [12]): 2.5%
COc1ccccc1N1CCNCC1 | 29 | 9.5 | > 1000 | 510 | > 1000 | – | 5.6 | 1.8 | 17.3 | –
CC(C)Oc1ccccc1N1CCNCC1 | 19 | 7.6 | 235 | 84 | > 1000 | 64 | 4.8 | 0.4 | 6.9 | –
Cc1ccccc1N1CCNCC1 | – | 27.4 | – | 108 | > 1000 | > 1000 | > 20 | – | 44.6 | Ki [10]: 62.4 nM; Ki [13]: 558 nM
Clc1ccccc1N1CCNCC1 | – | 19.5 | > 1000 | – | – | – | – | 3.1 | 11.7 | Ki (D(2) dopamine receptor [14]): > 1000 nM; ED50 (Rattus norvegicus [15]): 10.2 mg/kg; Ki (D(1A) dopamine receptor [16]): > 1000 nM
CCCc1ccccc1N1CCNCC1 | – | 19.4 | 232 | 117 | > 1000 | 379 | > 15 | – | 15.9 | Ki [10]: 34.9 nM
CCCCc1ccccc1N1CCNCC1 | – | 19.1 | 204 | 31.8 | > 1000 | 841 | > 15 | – | 8.4 | Ki [10]: 64.8 nM
CCCN(CCC)C1CCc2cccc(O)c2C1 (stereo unspecified) [8-OH-DPAT] | – | – | – | – | – | – | 0.5 | – | – | –
CN1[C@@H]2CC[C@H]1C[C@@H](OC(=O)C(CO)c1ccccc1)C2 (stereo partly specified) [ATROPINE] | – | – | – | – | – | – | 3 | – | – | –
Clc1cccc(N2CCNCC2)c1 [CHLOROPHENYLPIPERAZINE] | 25 | 23 | 40 | 236 | > 1000 | > 1000 | 2.4 | 1.5 | 4.4 | –
CN(C)CCCN1c2ccccc2Sc2ccc(Cl)cc21 [CHLORPROMAZINE] | – | – | – | – | – | – | 1.8 | 0.2 | – | –
CN1CCN(C2=Nc3cc(Cl)ccc3Nc3ccccc32)CC1 [CLOZAPINE] | – | – | – | – | – | – | – | 12.6 | – | –
COC(=O)[C@H]1[C@@H](OC(=O)c2ccccc2)C[C@@H]2CC[C@H]1N2C [COCAINE] | – | – | – | – | – | – | 10 | – | – | –
CNCCCN1c2ccccc2CCc2ccccc21 [DESIPRAMINE] | – | – | – | – | – | – | 20 | – | – | –
CN1C(=O)CN=C(c2ccccc2)c2cc(Cl)ccc21 [DIAZEPAM] | – | – | – | – | – | – | 10 | – | – | –
O=C(CCCN1CCC(O)(c2ccc(Cl)cc2)CC1)c1ccc(F)cc1 [HALOPERIDOL] | – | – | – | – | – | – | – | 1.7 | – | –
CCN(CC)C(=O)[C@@H]1C=C2c3cccc4[nH]cc(c34)C[C@H]2N(C)C1 [LYSERGIDE] | – | – | – | – | – | – | 0.32 | – | – | –
Clc1cncc(N2CCNCC2)n1 [MK-212] | – | 202 | > 1000 | 913 | > 1000 | > 1000 | 2.8 | 19 | 178 | Ki [10]: 844 nM
c1ccc(C2(N3CCCCC3)CCCCC2)cc1 [PHENCYCLIDINE] | – | – | – | – | – | – | 1 | – | – | –
c1ccc(N2CCNCC2)cc1 [PHENYLPIPERAZINE] | 149 | 149 | 668 | 794 | > 1000 | > 1000 | 2.7 | 6 | 63.3 | –
CSc1ccc2c(c1)N(CCC1CCCCN1C)c1ccccc1S2 (stereo unspecified) [THIORIDAZINE] | – | – | – | – | – | – | 9.7 | 7.3 | – | –
CN1CCN(CCCN2c3ccccc3Sc3ccc(C(F)(F)F)cc32)CC1 [TRIFLUOPERAZINE] | – | – | – | – | – | – | 0.52 | 1.2 | – | –
